# In ChEMBL document CHEMBL2163271, “Antitumor agents 295. E-ring hydroxylated antofine and cryptopleurine analogues as antiproliferative agents: design, synthesis, and mechanistic studies” (J Med Chem, 2012):
# Activity calls are given as the source filed them. The calls are words filed in the database; no cut-off is given here.
# Tests used:
# A549 [1] = experiment: Cytotoxicity against human A549 cells after 2 hrs by methylene blue staining-based spectrophotometric analysis; assay type: functional, cell-based; settings: A549, 2 h
# DU-145 = experiment: Cytotoxicity against human DU145 cells after 2 hrs by methylene blue staining-based spectrophotometric analysis; assay type: functional, cell-based; settings: DU-145, 2 h
# [2] = Cytotoxicity against human KBVIN cells overexpressing P-gp after 2 hrs by methylene blue staining-based spectrophotometric analysis; assay type: functional, cell-based
# KB = experiment: Cytotoxicity against human KB cells after 2 hrs by methylene blue staining-based spectrophotometric analysis; assay type: functional, cell-based
# PC-9 = experiment: Cytotoxicity against human PC9 cells assessed as cell viability after 48 hrs by SRB assay; assay type: functional, cell-based; settings: PC-9, 48 h
# Method in brief: (§1)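 Human NSCLC lines (CL1-0, CL1-5, PC9, PC9IR) exposed to increasing compound concentrations for 48 h. Growth read by sulforhodamine B (SRB) staining, with IC50 in nM taken from the dose-response.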
# A549 [3] = experiment: Downregulation of beta-catenin expression in human A549 cells at 3.6 nM after 48 hrs by RT-PCR analysis
# A549 [4] = experiment: Downregulation of VTI1B mRNA expression in human A549 cells by microarray analysis relative to control; assay type: functional
# Method in brief: (§2)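 Gene expression profiling of treated versus untreated A549 cells, with pathways analysed in the MetaCore database.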
# A549 [5] = experiment: Downregulation of FBXW mRNA expression in human A549 cells by microarray analysis relative to control; assay type: functional; method in brief: as §2
# A549 [6] = experiment: Downregulation of DYRK2 mRNA expression in human A549 cells by microarray analysis relative to control; assay type: functional; method in brief: as §2
# A549 [7] = experiment: Downregulation of myosin 5b mRNA expression in human A549 cells by microarray analysis relative to control; assay type: functional; method in brief: as §2
# A549 [8] = experiment: Cytotoxicity against human A549 cells assessed as effect on cell morphology at 60 nM after 48 hrs by inverted phase-contrast microscopy; assay type: functional, cell-based
# Method in brief: (§3)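 A549 cells exposed to a rising concentration series for 48 h, including 60 nM. Cells were viewed under an inverted phase-contrast microscope and photographed, and cell number and morphology were scored by eye.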
# A549 [9] = experiment: Downregulation of collagen 4 mRNA expression in human A549 cells by microarray analysis relative to control; assay type: functional; method in brief: as §2
# A549 [10] = experiment: Upregulation of ubiquitin mRNA expression in human A549 cells by microarray analysis relative to control; assay type: functional; method in brief: as §2
# A549 [11] = experiment: Downregulation of fibronectin mRNA expression in human A549 cells by microarray analysis relative to control; assay type: functional; method in brief: as §2
# A549 [12] = experiment: Downregulation of CDK11 mRNA expression in human A549 cells by microarray analysis relative to control; assay type: functional; method in brief: as §2
# [13] = Cytotoxicity against human PC9IR cells assessed as cell viability after 48 hrs by SRB assay; assay type: functional, cell-based; method in brief: as §1
# A549 [14] = experiment: Downregulation of cAMP dependent PKA cat mRNA expression in human A549 cells by microarray analysis relative to control; assay type: functional; method in brief: as §2
# A549 [15] = experiment: Downregulation of SKP2 mRNA expression in human A549 cells by microarray analysis relative to control; assay type: functional; method in brief: as §2
# MRC5 = experiment: Cytotoxicity against human MRC5 cells assessed as cell viability after 48 hrs by SRB assay; assay type: functional, cell-based; settings: MRC5, 48 h
# A549 [16] = experiment: Downregulation of FRS2 mRNA expression in human A549 cells by microarray analysis relative to control; assay type: functional; method in brief: as §2
# A549 [17] = experiment: Downregulation of PLEKHA8 mRNA expression in human A549 cells by microarray analysis relative to control; assay type: functional; method in brief: as §2
# A549 [18] = experiment: Downregulation of casein kinase 1 mRNA expression in human A549 cells by microarray analysis relative to control; assay type: functional; method in brief: as §2
# A549 [19] = experiment: Downregulation of beta-catenin mRNA expression in human A549 cells by microarray analysis relative to control
# A549 [20] = experiment: Downregulation of beta-catenin protein expression in human A549 cells at 3.6 to 100 nM after 48 hrs by Western blot analysis
# A549 [21] = experiment: Downregulation of SNAP-25 mRNA expression in human A549 cells by microarray analysis relative to control; assay type: functional; method in brief: as §2
# SK-BR-3 = experiment: Cytotoxicity against human SKBR3 cells after 2 hrs by methylene blue staining-based spectrophotometric analysis; assay type: functional, cell-based; settings: SK-BR-3, 2 h
# A549 [22] = experiment: Downregulation of PLAU mRNA expression in human A549 cells by microarray analysis relative to control; assay type: functional; method in brief: as §2
# A549 [23] = experiment: Downregulation of EEA1 mRNA expression in human A549 cells by microarray analysis relative to control; assay type: functional; method in brief: as §2
# A549 [24] = experiment: Downregulation of cyclin D protein expression in human A549 cells at 3.6 to 100 nM after 48 hrs by Western blot analysis; assay type: functional, cell-based
# A549 [25] = experiment: Downregulation of SAP18 mRNA expression in human A549 cells by microarray analysis relative to control; assay type: functional; method in brief: as §2
# A549 [26] = experiment: Cytotoxicity against human A549 cells assessed as cell viability after 48 hrs by SRB assay; assay type: functional, cell-based; settings: A549, 48 h
# A549 [27] = experiment: Downregulation of PI3K reg class 1A mRNA expression in human A549 cells by microarray analysis relative to control; assay type: functional; method in brief: as §2
# A549 [28] = experiment: Downregulation of PI3K cat class 1A mRNA expression in human A549 cells by microarray analysis relative to control; assay type: functional; method in brief: as §2
# A549 [29] = experiment: Downregulation of rabaptin-5 mRNA expression in human A549 cells by microarray analysis relative to control; assay type: functional; method in brief: as §2
# [30] = Cytotoxicity against human CL1-0 cells assessed as cell viability after 48 hrs by SRB assay; assay type: functional, cell-based; settings: CL1-0, 48 h; method in brief: as §1
# A549 [31] = experiment: Downregulation of XIAP mRNA expression in human A549 cells by microarray analysis relative to control; assay type: functional; method in brief: as §2
# A549 [32] = experiment: Downregulation of syntazin 7 mRNA expression in human A549 cells by microarray analysis relative to control; assay type: functional; method in brief: as §2
# A549 [33] = experiment: Downregulation of HSP90 mRNA expression in human A549 cells by microarray analysis relative to control; assay type: functional; method in brief: as §2
# A549 [34] = experiment: Downregulation of PECALM mRNA expression in human A549 cells by microarray analysis relative to control; assay type: functional; method in brief: as §2
# A549 [35] = experiment: Downregulation of HSP90 expression in human A549 cells at 3.6 nM after 48 hrs by RT-PCR analysis; assay type: functional, cell-based
# Method in brief: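 A549 cells exposed at 3.6 nM for 48 h. Transcript levels were measured by RT-PCR and compared with untreated cells.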
# A549 [36] = experiment: Downregulation of Eps 15 mRNA expression in human A549 cells by microarray analysis relative to control; assay type: functional; method in brief: as §2
# [37] = Cytotoxicity against human CL1-5 cells assessed as cell viability after 48 hrs by SRB assay; assay type: functional, cell-based; settings: CL1-5, 48 h; method in brief: as §1
# A549 [38] = experiment: Cytotoxicity against human A549 cells assessed as decrease in cell number at 60 nM after 48 hrs by inverted phase-contrast microscopy; assay type: functional, cell-based; method in brief: as §3
# A549 [39] = experiment: Downregulation of HSP90 protein expression in human A549 cells at 3.6 to 100 nM after 48 hrs by Western blot analysis; assay type: functional, cell-based
# Method in brief: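 A549 cells treated with graded compound concentrations for 48 h. Whole-cell extracts were immunoblotted with antibody against HSP90.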
structure (smiles),measurement,setting,value
COc1ccc2c3c(c4cc(OC)c(OC)cc4c2c1)C[C@H]1[C@@H](O)CCCN1C3,IC50,A549 [1],10 nM
same,IC50,DU-145,33 nM
same,IC50,[2],25 nM
same,IC50,KB,25 nM
COc1ccc2c3c(c4cc(OC)c(OC)cc4c2c1)C[C@H]1C[C@@H](O)CN1C3,IC50,A549 [1],610 nM
same,IC50,DU-145,700 nM
same,IC50,[2],640 nM
same,IC50,KB,780 nM
COc1ccc2c3c(c4cc(OC)c(OC)cc4c2c1)C[C@H]1[C@H](O)CCCN1C3,IC50,A549 [1],69 nM
same,IC50,DU-145,200 nM
same,IC50,[2],120 nM
same,IC50,KB,300 nM
COc1ccc2c3c(c4cc(OC)c(OC)cc4c2c1)C[C@H]1C[C@H](O)CCN1C3,IC50,PC-9,8.2 nM
same,Activity,A549 [3],Active
same,fold change (FC),A549 [4],<10
same,fold change (FC),A549 [5],<10
same,fold change (FC),A549 [6],<10
same,fold change (FC),A549 [7],<10
same,Activity,A549 [8],inactive
same,fold change (FC),A549 [9],<10
same,fold change (FC),A549 [10],>10
same,fold change (FC),A549 [11],<10
same,fold change (FC),A549 [12],<10
same,IC50,[13],43.2 nM
same,fold change (FC),A549 [14],<10
same,fold change (FC),A549 [15],<10
same,IC50,MRC5,98 nM
same,fold change (FC),A549 [16],<10
same,fold change (FC),A549 [17],<10
same,fold change (FC),A549 [18],<10
same,fold change (FC),A549 [19],<10
same,Activity,A549 [20],Active
same,fold change (FC),A549 [21],<10
same,IC50,SK-BR-3,72 nM
same,IC50,A549 [1],22 nM
same,fold change (FC),A549 [22],<10
same,fold change (FC),A549 [23],<10
same,Activity,A549 [24],Active
same,IC50,DU-145,11 nM
same,fold change (FC),A549 [25],<10
same,IC50,A549 [26],9 nM
same,fold change (FC),A549 [27],<10
same,fold change (FC),A549 [28],<10
same,fold change (FC),A549 [29],<10
same,IC50,[30],58.4 nM
same,fold change (FC),A549 [31],<10
same,fold change (FC),A549 [32],<10
same,fold change (FC),A549 [33],<10
same,IC50,[2],25 nM
same,IC50,KB,23 nM
same,fold change (FC),A549 [34],<10
same,Activity,A549 [35],Active
same,fold change (FC),A549 [36],<10
same,IC50,[37],8.7 nM
same,Activity,A549 [38],Active
same,Activity,A549 [39],Active
COc1ccc2c3c(c4cc(OC)c(OC)cc4c2c1)C[C@H]1CCC(=O)CN1C3,IC50,SK-BR-3,3340 nM
same,IC50,A549 [1],910 nM
same,IC50,DU-145,1700 nM
same,IC50,[2],1480 nM
same,IC50,KB,734 nM
